In the library only some 4.2% were active in any assay of this set; here they are far more common.
KCC2 mod – modulates chloride dependent transport by human KCC2; Q9H2X9; KCC2 cells, thallium flux FluoZin-2 fluorescence; B-score of Tl+ flux slope (higher = more flux/activation; lower = inhibition) at 10 µM; actives 2.2% (n = 190,000);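 active = thallium flux slope and its plate-corrected score both differing from the plate sample mean at a set confidence after two filtering rounds, in either direction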;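 also: slope of fluorescence scaled to starting intensity during 10 to 20 s after thallium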
Autophagy HCS – modulators of autophagy. MEF GFP-LC3 puncta imaging; test concentration mostly 10 µM. calls only at 10 µM (by protocol). actives 0.98% (n = 190,000). AID 463193;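 active = percentage of spot-positive cells more than 3 SD above its plate mean, without a fluorescence outlier flag or 80% toxicity; inconclusive = no clear call, values can overlap the other calls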;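 also: spot-positive cell cutoff set from DMSO-treated cells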
WT yeast gro inh – growth inhibition of WT yeast, mitochondrial fusion screen; mitochondrial fusion phenotypic screen, WT strain; inhibition, % at 10 µM; actives 2.1% (n = 190,000); AID 1362; in the data active = inhibition above about 58%; tested in S. cerevisiae
Ins promoter up – MIN6 insulin promoter up-regulation | actives 0.3% (n = 190,000) | AID 1625 | MIN6 insulin promoter-GFP reporter, high-content imaging; stronger effect = higher value | z-score at 5 µM;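 active = z-score above 3 at 5 µM with at least 500 cells counted in the well; inconclusive = wells under 500 cells, flagged as cytotoxic or low count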
SKKanGAS inh – blocks kanamycin growth of S. pyogenes SKKanGAS strain. BacTiter-Glo, 6 h. inhibition, % at 7.5 µM. actives 1.3% (n = 300,000). AID 1662;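 active = mean replicate score, as percent of positive control median, at least 50; inconclusive = mean below 50 but one replicate at or above 50; inactive = mean and every replicate below 50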;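 also: strain carries kanamycin resistance gene driven by streptokinase promoter and grows in 40 µg/ml kanamycin; loss of luminescence reflects streptokinase promoter inhibition or plain growth inhibition; 0% = median of DMSO wells and 100% = positive control at its reference dose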
Rad51 HR inh – Rad51 (human) homologous recombination inhibition; hRad51 DNA strand exchange, fluorescence dequenching; actives 0.085% (n = 200,000); AID 1385; inhibition, % at 10 µM; Q06609;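 active = inhibition above 40% at the single screening dose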;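 also: 0% = DMSO control wells and 100% = blanks with heterologous ssDNA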
Target sequence (Q06609 whole entry, looked up): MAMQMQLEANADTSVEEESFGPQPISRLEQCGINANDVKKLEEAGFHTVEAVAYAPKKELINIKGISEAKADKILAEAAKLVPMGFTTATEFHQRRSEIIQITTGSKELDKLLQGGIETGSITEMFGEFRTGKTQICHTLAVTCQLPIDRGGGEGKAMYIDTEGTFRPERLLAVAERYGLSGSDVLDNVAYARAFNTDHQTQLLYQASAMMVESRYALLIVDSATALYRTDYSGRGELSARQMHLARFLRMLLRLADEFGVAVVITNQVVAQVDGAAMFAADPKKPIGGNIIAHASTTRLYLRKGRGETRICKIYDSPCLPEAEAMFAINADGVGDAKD
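System: human Rad51 nucleoprotein filaments preassembled on unlabelled ssDNA. Reagent: labelled 47-mer dsDNA for strand exchange. Schedule: 30-min compound preincubation and 15-min exchange, both room temperature. Measured by: FRET fluorescence dequenching, excitation 485 nm, emission 520 nm. Read-out: Fluorescence-based percent inhibition, control- and blank-normalised. Benchmarks: plate controls and plate blanks.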
Active calls of the source: *; i = inactive; ? = inconclusive; · = no result shown; + = active, no number.

SMILES | KCC2 mod | Autophagy HCS | WT yeast gro inh | Ins promoter up | SKKanGAS inh | Rad51 HR inh
CN1CCN(C(=O)c2cccn(Cc3c(Cl)cccc3Cl)c2=O)CC1 | · | · | · | · | -4 | ·
O=C(Nc1ccc(F)cc1)/C(=C1/CCCCCN1)[N+](=O)[O-] | 0.72 | · | · | 0.07 | 2 | 6
CCN1CCN(CCNC(=O)c2ccc3c(c2)N(Cc2ccc(F)cc2)C(=O)/C(=C/c2ccccc2)S3)CC1 | -1.8 | i | 86* | -1.4 | 22 | 27
Cc1nc(S/C(=C/c2ccc(-c3cccc(Cl)c3)o2)C(=O)O)n[nH]1 | · | i | 71* | · | 25 | ·
CC1CCCC(C)N1C(=O)CSc1nnc(-c2cccs2)o1 (stereo not drawn) | 0.49 | i | 14 | 3.5* | -11 | 0
Cc1c(C(=O)Nc2ccc(Oc3ccccc3)cc2)sc2nc3n(c(=O)c12)CCC3 | -0.23 | i | 61* | -2.4 | 56* | -1
Cc1cccc(CS(=O)(=O)c2nnc([C@H](Cc3ccccc3)NC(=O)OC(C)(C)C)o2)c1 | · | i | 47 | -0.9 | 79* | -12
CC(=O)c1ccc(NS(=O)(=O)c2ccccc2)cc1 | 0.39 | i | -7 | -0.59 | -4 | 5
OCCC1CN(Cc2cnc(-c3cccc4ccccc34)nc2)CCN1C1CCCCC1 (stereo not drawn) | -0.92 | + | 1 | · | -12 | 6
Nc1nnn(CC(=O)N/N=C/c2cccc(Cl)c2)n1 | 1 | · | · | 0.4 | 4 | ·
CCOc1ccc(NS(=O)(=O)c2ccc(-c3ccc(=O)[nH]n3)o2)cc1 | · | · | · | · | -7 | ·
COc1cccc(OCC(=O)NNC(=O)C(=O)Nc2cccc(C)c2)c1 | · | · | · | · | 0 | ·
Cc1cc(Nc2ccc([N+](=O)[O-])cc2)nc2ccccc12 | · | i | -4 | -0.63 | 2 | 0
Cc1ccc2c(C(=O)N3CCN(c4ccccc4)CC3)cc(-c3cccnc3)nc2c1C | -1.5 | i | 73* | 0.68 | 19 | 9
CCC(=O)NC(/C=C/c1ccccc1)c1cc([N+](=O)[O-])c2cccnc2c1O (stereo not drawn) | -1 | i | -11 | 1.2 | 41 | -14
CC(C)(C)CC(C)(C)NC(=O)Nc1cccc([N+](=O)[O-])c1 | -0.21 | i | 64* | 0.15 | 17 | 4
O=C1NC(=O)/C(=C\c2ccc(OCc3ccccc3)cc2)S1 | · | · | · | · | 55* | ·
COc1ccc(/C=C2\CCOC2=O)cc1 | 0.32 | i | -10 | 1.1 | 10 | -4
c1cn2c(NC3CCCC3)c(-c3ccc(N4CCOCC4)cc3)nc2cn1 | -1 | i | 11 | 0.08 | -3 | 4
COc1ccc(C2/C(=C(/O)c3ccc(F)cc3)C(=O)C(=O)N2CCCN2CCOCC2)cc1OC (stereo not drawn) | · | · | · | · | 4 | ·
CCOC(=O)C1=C(N)Oc2c(c(=O)[nH]c3ccccc23)C1c1ccccc1 (stereo not drawn) | · | i | 11 | 0.21 | 12 | -17
COc1cc(NC(=S)NCCC(c2ccccc2)c2ccccc2)cc(OC)c1 | -0.32 | i | 66* | -0.44 | 23 | ·
COc1ccc(NC(=O)c2ccc(Cl)c(S(=O)(=O)N3CCc4ccccc4C3)c2)cn1 | -0.94 | i | 58* | 0.22 | 17 | -4
O=C(O)c1ccc(NC(=S)NC(=O)c2ccc(-c3ccc(Br)cc3)o2)cc1 | · | · | · | · | 55* | ·
CCN1CCN(CCCN(Cc2ccco2)C(=S)Nc2cccc(Cl)c2C)CC1 | 2.1 | + | 5 | -0.43 | -1 | 0
SMILES | KCC2 mod | Autophagy HCS | WT yeast gro inh | Ins promoter up | SKKanGAS inh | Rad51 HR inh
Clc1ccc(-c2n[nH]c3c2CCCC3)cc1 | 0.12 | i | 62* | -0.55 | -6 | ·
CC1CCN(S(=O)(=O)c2ccc3c(c2)c(=O)c(C(=O)N2CCCCC2)cn3C)CC1 | 0.65 | i | -4 | 4.9* | 2 | 2
O=C(NCc1nc2ccccc2[nH]1)c1ccco1 | 0.63 | i | -14 | 0.51 | -3 | -5
O=C(NCCCCc1ccccc1)C1CC(c2ccc(C(F)(F)F)cc2)=NO1 (stereo not drawn) | -0.36 | · | · | 0.39 | 2 | -7
CCCN(C(=O)C1CCN(S(=O)(=O)c2ccc(OC)c(OC)c2)CC1)C1CCS(=O)(=O)C1 (stereo not drawn) | · | · | · | · | -4 | ·
CCOC(=O)C1=C(C)N=C2SCCC(=O)N2C1c1sccc1C (stereo not drawn) | · | i | 65* | 0.21 | 2 | -5
CCOC(=O)c1c(-c2ccc(C)o2)csc1NC(=S)NC(=O)c1ccccc1Br | · | i | 2 | -0.44 | 7 | 2
O=C(Cc1ccc(Br)cc1)NCCc1ccc(F)cc1 | · | · | · | · | -2 | ·
COc1c(C)cc(Br)cc1C(=O)Nc1ccc(Cc2ccncc2)cc1 | -2.4 | + | 44 | 0.71 | 11 | 2
Cc1ccc(O)c(NC(=S)NC(=O)c2ccccc2Cl)c1 | 0.022 | i | 20 | · | 11 | -3
COc1cc(/C=C2\C(=O)ON=C2c2ccccc2)cc(Cl)c1O | -5.3* | i | -4 | -0.52 | -6 | -10
O=C(COC(=O)CC(c1ccccc1)c1ccccc1)Nc1ccc(F)c(F)c1 | -0.89 | i | 59* | -0.3 | 23 | 25
COc1cccc(/C=N/Nc2nc3ccccc3[nH]2)c1OC | 0 | · | · | 0.88 | 1 | 6
COc1ccc(N(CCN2C(=O)c3ccccc3C2=O)C(=O)c2cccc([N+](=O)[O-])c2)cc1 | 0.81 | i | 13 | 3.1* | 1 | -11
NNc1nc2c(Cl)c(Cl)ccc2s1 | -0.72 | i | 78* | -0.16 | 4 | 4
O=C(CSc1nnc2scc(-c3ccccc3)n12)Nc1ccc2c(c1)OCCO2 | -1.5 | i | 73* | -0.09 | -20 | 6
Nc1nnnn1/N=C/c1cc(Cl)cc(Cl)c1OCc1ccc(Cl)cc1Cl | 1.1 | + | 2 | 1.1 | -4 | 10
CCCC(NC(=S)NCC1CCCO1)C12CC3CC(CC(C3)C1)C2 (stereo not drawn) | -1.6 | i | 79* | -1.4 | ? | -9
c1ccc(-c2csc(-n3cccn3)n2)cc1 | 0.24 | i | 0 | 0.63 | -9 | -7
CCOC(=O)C(NC(C)=O)(NC(C)C)C(F)(F)F (stereo not drawn) | 0.81 | · | · | 0.49 | -1 | 3
Cn1c(=S)[nH]c2ccccc21 | · | i | 11 | · | · | -3
CN(CCOc1ccccc1)CC(=O)Nc1ccc(Br)cc1F | · | · | · | · | -6 | ·
CC(=O)Nc1ccc(-c2csc(Nc3ccc(Cl)cn3)n2)cc1 | 1.7 | i | 19 | -0.35 | -12 | -8
c1cn2c(NC3CCCCC3)c(-c3ccc(SC4CCCCC4)cc3)nc2cn1 | · | · | · | · | 89* | ·
c1ccc(-c2nnc(-c3c[nH]c4ccccc34)nc2-c2ccccc2)cc1 | -0.62 | i | 38 | -1.4 | 65* | -9
SMILES | KCC2 mod | Autophagy HCS | WT yeast gro inh | Ins promoter up | SKKanGAS inh | Rad51 HR inh
COc1ccccc1CC1CC(=O)N(c2cccc(Cl)c2C)C1=O (stereo not drawn) | · | · | · | · | 8 | ·
S=C(Nc1ccccc1Oc1ccccc1)NC1CCCC1 | -0.43 | i | 68* | 0.66 | 15 | 4
Cc1ccc(C(=O)N2CCN(c3ccccc3Cl)CC2)cc1[N+](=O)[O-] | -1.7 | i | 76* | -0.14 | 15 | -6
CNC(=S)NC1(C)CCS(=O)(=O)C1 (stereo not drawn) | -0.17 | · | · | 0.06 | -7 | ·
CC(C)c1ccccc1NC(=O)C1CC(=O)N(C2CCCC2)C1 (stereo not drawn) | · | · | · | · | -6 | ·
CSc1ccccc1NC(=O)CSCc1ccc(C)cc1 | -3.9* | i | 8 | 0.53 | 9 | -14
Cc1ccc(C2(C(F)(F)F)NC(=O)N3CCN=C3S2)cc1 (stereo not drawn) | 0.14 | i | 2 | 0.82 | -5 | 3
